Key:
[1] = target: T1, Adenosine receptor A1 (Homo sapiens, UniProt P30542); test: Displacement of [3H]CCPA from human recombinant adenosine A1 receptor expressed in CHO cells; type: cell-based
T1 sequence (P30542 whole entry): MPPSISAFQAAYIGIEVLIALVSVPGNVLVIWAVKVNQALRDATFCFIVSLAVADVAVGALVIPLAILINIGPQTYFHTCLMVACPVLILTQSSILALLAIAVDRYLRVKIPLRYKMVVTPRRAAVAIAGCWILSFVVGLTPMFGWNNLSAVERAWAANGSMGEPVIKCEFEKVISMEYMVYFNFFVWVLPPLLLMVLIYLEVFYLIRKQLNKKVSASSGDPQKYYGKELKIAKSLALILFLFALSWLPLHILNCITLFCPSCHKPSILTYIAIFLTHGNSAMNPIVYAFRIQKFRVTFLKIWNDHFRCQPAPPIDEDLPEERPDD

[2] = target: Adenosine receptor A2a (Homo sapiens, UniProt P29274); test: Displacement of [3H]NECA from human recombinant adenosine A2A receptor expressed in CHO cells; type: cell-based
Procedure, shortened: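 Competition binding with [3H]NECA at 30 nM on stably transfected CHO cells. Nonspecific binding defined with 1 mM theophylline. Dissociation constants (Ki) obtained by nonlinear curve fitting.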

[3] = target: T2, Adenosine receptor A3 (Homo sapiens, UniProt P0DMS8); test: Displacement of [3H]NECA from human recombinant adenosine A3 receptor expressed in CHO cells; type: cell-based
T2 sequence (P0DMS8 whole entry): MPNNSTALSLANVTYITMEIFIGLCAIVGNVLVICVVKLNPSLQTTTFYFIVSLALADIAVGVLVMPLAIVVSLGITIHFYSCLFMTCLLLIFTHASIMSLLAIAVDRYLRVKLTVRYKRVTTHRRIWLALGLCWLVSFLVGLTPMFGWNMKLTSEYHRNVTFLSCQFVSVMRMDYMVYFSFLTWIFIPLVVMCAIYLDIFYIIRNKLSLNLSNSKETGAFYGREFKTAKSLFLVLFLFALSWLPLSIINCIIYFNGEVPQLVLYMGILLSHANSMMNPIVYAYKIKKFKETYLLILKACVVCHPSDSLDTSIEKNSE
Procedure, shortened: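 [3H]NECA used at 10 nM as radioligand in competition experiments, stably transfected CHO cells. Nonspecific binding defined with 1 mM theophylline. Ki from nonlinear curve fitting.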

[4] = target: Adenosine receptors; A1 & A3 (Homo sapiens) (UniProt P30542+P0DMS8); test: Selectivity for human adenosine A3 receptor over human adenosine A1 receptor; type: protein assay
[5] = target: Adenosine receptors; A2a & A3 (Homo sapiens) (UniProt P0DMS8+P29274); test: Selectivity for human adenosine A3 receptor over human adenosine A2A receptor; type: protein assay
[6] = target: T3, Adenosine receptor A3 (Homo sapiens) (UniProt P0DMS8); test: Activity at human adenosine A3 receptor assessed as inhibition of forskolin-stimulated cAMP production in CHO cells; type: functional, cell-based; parameters: concentration or dose not given beside the values
T3 sequence (whole entry): T2 sequence (P0DMS8 whole entry)

Chain of Adenosine receptor A2a (P29274 whole entry): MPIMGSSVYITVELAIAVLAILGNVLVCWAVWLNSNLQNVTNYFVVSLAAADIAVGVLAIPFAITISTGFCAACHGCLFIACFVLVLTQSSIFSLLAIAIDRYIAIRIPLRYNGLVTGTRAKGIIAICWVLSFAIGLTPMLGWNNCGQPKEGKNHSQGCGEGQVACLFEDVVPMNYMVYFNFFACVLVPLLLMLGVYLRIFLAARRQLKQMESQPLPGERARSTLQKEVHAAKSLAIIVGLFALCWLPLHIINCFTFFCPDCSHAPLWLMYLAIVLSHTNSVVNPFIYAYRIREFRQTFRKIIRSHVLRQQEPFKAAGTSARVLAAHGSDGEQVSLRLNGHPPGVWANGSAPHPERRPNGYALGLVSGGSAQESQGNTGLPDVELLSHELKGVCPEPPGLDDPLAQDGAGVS

Row | Ki [1] [nM] | Ki [2] [nM] | Ki [3] [nM] | Ratio Ki [4] | Ratio Ki [5] | Activity [6] [%] | Compound
1 | 4090 | 27100 | 68 | 60 | 399 | – | CCCCCc1ccc(C#Cc2nc(NOC)c3ncn([C@@H]4O[C@H](C(=O)NCC)[C@@H](O)[C@H]4O)c3n2)cc1
2 | 1210 | 4290 | 3.8 | 318 | 1100 | 81 | CONc1nc(C#Cc2ccccc2)nc2c1ncn2[C@@H]1O[C@@H](CO)[C@@H](O)[C@H]1O
3 | 153 | 12100 | 1.7 | 90 | 7100 | – | CNC(=O)[C@H]1O[C@@H](n2cnc3c(NOC)nc(I)nc32)[C@H](O)[C@@H]1O
4 | 58 | 12400 | 7.4 | 8 | 1700 | – | CONc1nc(I)nc2c1ncn2[C@@H]1O[C@H](CO)[C@@H](O)[C@H]1O
5 | 97 | 267 | 2.8 | 35 | 95 | – | CCCCC#Cc1nc(NOC)c2ncn([C@@H]3O[C@H](CO)[C@@H](O)[C@H]3O)c2n1
6 | 53 | 5290 | 2.8 | 19 | 1900 | – | CCNC(=O)[C@H]1O[C@@H](n2cnc3c(NOC)nc(I)nc32)[C@H](O)[C@@H]1O
7 | – | 14700 | 3.3 | 3600 | 4500 | – | CNC(=O)[C@H]1O[C@@H](n2cnc3c(NOC)nc(C#Cc4ccc(C)cc4)nc32)[C@H](O)[C@@H]1O
8 | 1880 | 6290 | 3.2 | 587 | 2000 | – | CCNC(=O)[C@H]1O[C@@H](n2cnc3c(NOC)nc(C#Cc4ccc(F)cc4)nc32)[C@H](O)[C@@H]1O
9 | 25 | 3140 | 23 | 1 | 136 | – | C#Cc1nc(NOC)c2ncn([C@@H]3O[C@H](CO)[C@@H](O)[C@H]3O)c2n1
10 | 2790 | 3960 | 4.4 | 634 | 900 | – | CONc1nc(C#Cc2ccc(F)cc2)nc2c1ncn2[C@@H]1O[C@H](CO)[C@@H](O)[C@H]1O
11 | 53800 | 10400 | 2.5 | 21500 | 4200 | 41 | CNC(=O)[C@H]1O[C@@H](n2cnc3c(NOC)nc(C#Cc4ccc(C(C)=O)cc4)nc32)[C@H](O)[C@@H]1O
12 | – | – | – | 90 | 100 | – | CCNC(=O)[C@H]1O[C@@H](n2cnc3c(N)nc(C#Cc4ccccc4)nc32)[C@H](O)[C@@H]1O
13 | 766 | 3080 | 3.7 | 207 | 832 | – | CONc1nc(C#Cc2ccc(CC#N)cc2)nc2c1ncn2[C@@H]1O[C@H](CO)[C@@H](O)[C@H]1O
14 | – | – | – | 24 | 23 | – | Nc1nc(C#Cc2ccccc2)nc2c1ncn2[C@@H]1O[C@H](CO)[C@@H](O)[C@H]1O
15 | 48100 | 31700 | 55 | 874 | 576 | – | CCCCCc1ccc(C#Cc2nc(NOC)c3ncn([C@@H]4O[C@H](C(=O)NC)[C@@H](O)[C@H]4O)c3n2)cc1
16 | 730 | 6520 | 39 | 19 | 167 | – | CCCCCc1ccc(C#Cc2nc(NOC)c3ncn([C@@H]4O[C@H](CO)[C@@H](O)[C@H]4O)c3n2)cc1
17 | 1880 | – | 3.5 | – | – | 35 | CCNC(=O)[C@H]1O[C@@H](n2cnc3c(NOC)nc(C#Cc4ccccc4)nc32)[C@H](O)[C@@H]1O
18 | 1230 | 4210 | 4 | 307 | 1100 | – | CCNC(=O)[C@H]1O[C@@H](n2cnc3c(NOC)nc(C#Cc4ccc(C(C)=O)cc4)nc32)[C@H](O)[C@@H]1O
19 | 1870 | 1780 | 4.3 | 435 | 414 | – | CONc1nc(C#Cc2ccc(OC)cc2)nc2c1ncn2[C@@H]1O[C@H](CO)[C@@H](O)[C@H]1O
20 | 1190 | 6310 | 6 | 198 | 1100 | – | CONc1nc(C#Cc2ccncc2)nc2c1ncn2[C@@H]1O[C@H](CO)[C@@H](O)[C@H]1O
21 | 3000 | 18700 | 1.9 | 1600 | 9800 | – | CNC(=O)[C@H]1O[C@@H](n2cnc3c(NOC)nc(C#Cc4ccc(F)cc4)nc32)[C@H](O)[C@@H]1O
22 | 175 | 6460 | 1.6 | 109 | 4000 | – | CCNC(=O)[C@H]1O[C@@H](n2cnc3c(NOC)nc(C#Cc4ccccn4)nc32)[C@H](O)[C@@H]1O
23 | 95 | 758 | 5.4 | 18 | 140 | – | CONc1nc(C#CCC(C)O)nc2c1ncn2[C@@H]1O[C@H](CO)[C@@H](O)[C@H]1O (stereo partly drawn)
24 | 1420 | 4600 | 6.8 | 209 | 676 | – | CCNC(=O)[C@H]1O[C@@H](n2cnc3c(NOC)nc(C#Cc4ccc(C)cc4)nc32)[C@H](O)[C@@H]1O
25 | 1380 | 35100 | 5.9 | 234 | 6000 | – | CONc1nc(C#Cc2ccc(C)cc2)nc2c1ncn2[C@@H]1O[C@H](CO)[C@@H](O)[C@H]1O
26 | 22 | 5740 | 13 | 1.7 | 441 | – | CONc1nc(C#C[Si](C)(C)C)nc2c1ncn2[C@@H]1O[C@H](CO)[C@@H](O)[C@H]1O
27 | 2450 | 8270 | 23 | 106 | 360 | – | CONc1nc(C#Cc2cccc(C(F)(F)F)c2)nc2c1ncn2[C@@H]1O[C@H](CO)[C@@H](O)[C@H]1O
28 | 255 | 12500 | 7.9 | 32 | 1600 | – | CONc1nc(C#Cc2cccnc2)nc2c1ncn2[C@@H]1O[C@H](CO)[C@@H](O)[C@H]1O
29 | 901 | 3130 | 5.2 | 173 | 602 | – | CONc1nc(C#Cc2ccc(C(N)=O)cc2)nc2c1ncn2[C@@H]1O[C@H](CO)[C@@H](O)[C@H]1O
30 | 282 | 1820 | 4.1 | 69 | 444 | – | CONc1nc(C#CCCCC#N)nc2c1ncn2[C@@H]1O[C@H](CO)[C@@H](O)[C@H]1O
